Data: ChEMBL document CHEMBL5653631, “A Potent and Selective ULK1 Inhibitor Suppresses Autophagy and Sensitizes Cancer Cells to Nutrient Stress” (iScience, 2018)

Legend:
[1] = target: T1, Serine/threonine-protein kinase PLK4 (Homo sapiens) (UniProt O00444); test: Inhibition of human recombinant PLK4 at 40 nM in presence of ATP by radiometric assay relative to control
T1 sequence (whole entry): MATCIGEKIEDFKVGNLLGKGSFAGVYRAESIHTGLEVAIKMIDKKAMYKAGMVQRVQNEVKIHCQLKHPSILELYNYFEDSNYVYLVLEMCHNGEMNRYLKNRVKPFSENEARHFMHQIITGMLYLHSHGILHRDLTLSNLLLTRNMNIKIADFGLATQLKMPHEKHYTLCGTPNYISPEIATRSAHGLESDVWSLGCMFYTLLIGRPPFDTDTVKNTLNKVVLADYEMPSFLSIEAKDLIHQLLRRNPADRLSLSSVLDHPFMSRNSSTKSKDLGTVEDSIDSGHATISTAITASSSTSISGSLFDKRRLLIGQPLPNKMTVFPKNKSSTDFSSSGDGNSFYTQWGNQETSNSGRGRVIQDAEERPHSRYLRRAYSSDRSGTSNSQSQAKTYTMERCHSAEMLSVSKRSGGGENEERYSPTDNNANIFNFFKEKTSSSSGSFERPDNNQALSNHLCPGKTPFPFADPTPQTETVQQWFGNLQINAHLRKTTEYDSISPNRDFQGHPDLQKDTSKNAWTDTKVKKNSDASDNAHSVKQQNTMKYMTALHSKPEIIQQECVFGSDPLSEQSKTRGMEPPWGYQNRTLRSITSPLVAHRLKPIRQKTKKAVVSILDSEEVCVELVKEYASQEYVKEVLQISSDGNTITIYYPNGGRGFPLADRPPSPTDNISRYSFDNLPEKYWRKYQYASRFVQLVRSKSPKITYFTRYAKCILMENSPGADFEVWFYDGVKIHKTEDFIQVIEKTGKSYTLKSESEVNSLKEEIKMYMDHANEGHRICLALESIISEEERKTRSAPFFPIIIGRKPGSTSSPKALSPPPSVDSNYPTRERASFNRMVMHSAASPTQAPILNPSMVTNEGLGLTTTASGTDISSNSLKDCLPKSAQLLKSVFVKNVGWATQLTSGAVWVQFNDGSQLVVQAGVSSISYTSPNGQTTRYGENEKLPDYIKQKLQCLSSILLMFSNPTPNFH

[2] = target: Mitogen-activated protein kinase 10 (Homo sapiens) (UniProt P53779); test: Inhibition of human recombinant JNK3 at 500 nM in presence of ATP by radiometric assay relative to control
[3] = target: Vascular endothelial growth factor receptor 2 (Homo sapiens) (UniProt P35968); test: Inhibition of human recombinant KDR at 500 nM related to control ULK1
Chain of Vascular endothelial growth factor receptor 2 (Homo sapiens) (P35968 whole entry): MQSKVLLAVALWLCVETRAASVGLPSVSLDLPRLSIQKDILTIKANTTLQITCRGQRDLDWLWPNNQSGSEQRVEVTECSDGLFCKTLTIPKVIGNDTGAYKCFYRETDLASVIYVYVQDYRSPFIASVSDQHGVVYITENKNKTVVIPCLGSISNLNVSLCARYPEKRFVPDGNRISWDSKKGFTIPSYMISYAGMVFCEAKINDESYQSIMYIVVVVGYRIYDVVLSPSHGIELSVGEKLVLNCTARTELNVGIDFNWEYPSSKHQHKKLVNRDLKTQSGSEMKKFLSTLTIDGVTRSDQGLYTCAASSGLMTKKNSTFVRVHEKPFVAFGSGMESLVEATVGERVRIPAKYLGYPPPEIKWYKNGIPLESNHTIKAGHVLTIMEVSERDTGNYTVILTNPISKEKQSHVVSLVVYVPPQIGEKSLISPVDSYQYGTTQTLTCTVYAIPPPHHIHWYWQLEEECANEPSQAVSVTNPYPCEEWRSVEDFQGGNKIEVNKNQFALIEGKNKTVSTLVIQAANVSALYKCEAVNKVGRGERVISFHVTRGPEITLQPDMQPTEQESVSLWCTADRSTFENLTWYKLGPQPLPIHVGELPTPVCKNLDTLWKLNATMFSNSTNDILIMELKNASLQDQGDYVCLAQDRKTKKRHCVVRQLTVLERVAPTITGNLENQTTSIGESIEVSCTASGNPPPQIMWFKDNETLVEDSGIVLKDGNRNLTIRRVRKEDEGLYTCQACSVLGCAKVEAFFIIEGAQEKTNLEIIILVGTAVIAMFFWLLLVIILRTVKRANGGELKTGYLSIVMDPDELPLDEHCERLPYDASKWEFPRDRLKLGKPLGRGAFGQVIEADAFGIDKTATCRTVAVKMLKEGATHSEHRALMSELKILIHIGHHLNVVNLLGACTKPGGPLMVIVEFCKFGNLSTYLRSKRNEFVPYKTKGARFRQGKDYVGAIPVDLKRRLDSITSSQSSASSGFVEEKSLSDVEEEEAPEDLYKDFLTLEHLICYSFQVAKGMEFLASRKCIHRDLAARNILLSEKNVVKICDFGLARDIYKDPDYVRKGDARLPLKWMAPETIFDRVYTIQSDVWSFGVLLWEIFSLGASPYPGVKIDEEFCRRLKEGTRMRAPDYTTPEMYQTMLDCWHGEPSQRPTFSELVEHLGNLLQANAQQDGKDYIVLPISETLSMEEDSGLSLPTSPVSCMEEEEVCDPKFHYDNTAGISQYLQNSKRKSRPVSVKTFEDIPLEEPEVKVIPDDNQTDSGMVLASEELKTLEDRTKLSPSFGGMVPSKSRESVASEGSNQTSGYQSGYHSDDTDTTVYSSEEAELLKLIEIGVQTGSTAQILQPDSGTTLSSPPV

[4] = target: Calcium/calmodulin-dependent protein kinase type 1D (Homo sapiens) (UniProt Q8IU85); test: Inhibition of human recombinant CaMK1d at 500 nM in presence of ATP by radiometric assay relative to control
[5] = target: Cyclin-dependent kinase 13 (Homo sapiens) (UniProt Q14004); test: Inhibition of human recombinant CHED at 500 nM in presence of ATP by radiometric assay relative to control
Chain of Cyclin-dependent kinase 13 (Homo sapiens) (Q14004 whole entry, looked up): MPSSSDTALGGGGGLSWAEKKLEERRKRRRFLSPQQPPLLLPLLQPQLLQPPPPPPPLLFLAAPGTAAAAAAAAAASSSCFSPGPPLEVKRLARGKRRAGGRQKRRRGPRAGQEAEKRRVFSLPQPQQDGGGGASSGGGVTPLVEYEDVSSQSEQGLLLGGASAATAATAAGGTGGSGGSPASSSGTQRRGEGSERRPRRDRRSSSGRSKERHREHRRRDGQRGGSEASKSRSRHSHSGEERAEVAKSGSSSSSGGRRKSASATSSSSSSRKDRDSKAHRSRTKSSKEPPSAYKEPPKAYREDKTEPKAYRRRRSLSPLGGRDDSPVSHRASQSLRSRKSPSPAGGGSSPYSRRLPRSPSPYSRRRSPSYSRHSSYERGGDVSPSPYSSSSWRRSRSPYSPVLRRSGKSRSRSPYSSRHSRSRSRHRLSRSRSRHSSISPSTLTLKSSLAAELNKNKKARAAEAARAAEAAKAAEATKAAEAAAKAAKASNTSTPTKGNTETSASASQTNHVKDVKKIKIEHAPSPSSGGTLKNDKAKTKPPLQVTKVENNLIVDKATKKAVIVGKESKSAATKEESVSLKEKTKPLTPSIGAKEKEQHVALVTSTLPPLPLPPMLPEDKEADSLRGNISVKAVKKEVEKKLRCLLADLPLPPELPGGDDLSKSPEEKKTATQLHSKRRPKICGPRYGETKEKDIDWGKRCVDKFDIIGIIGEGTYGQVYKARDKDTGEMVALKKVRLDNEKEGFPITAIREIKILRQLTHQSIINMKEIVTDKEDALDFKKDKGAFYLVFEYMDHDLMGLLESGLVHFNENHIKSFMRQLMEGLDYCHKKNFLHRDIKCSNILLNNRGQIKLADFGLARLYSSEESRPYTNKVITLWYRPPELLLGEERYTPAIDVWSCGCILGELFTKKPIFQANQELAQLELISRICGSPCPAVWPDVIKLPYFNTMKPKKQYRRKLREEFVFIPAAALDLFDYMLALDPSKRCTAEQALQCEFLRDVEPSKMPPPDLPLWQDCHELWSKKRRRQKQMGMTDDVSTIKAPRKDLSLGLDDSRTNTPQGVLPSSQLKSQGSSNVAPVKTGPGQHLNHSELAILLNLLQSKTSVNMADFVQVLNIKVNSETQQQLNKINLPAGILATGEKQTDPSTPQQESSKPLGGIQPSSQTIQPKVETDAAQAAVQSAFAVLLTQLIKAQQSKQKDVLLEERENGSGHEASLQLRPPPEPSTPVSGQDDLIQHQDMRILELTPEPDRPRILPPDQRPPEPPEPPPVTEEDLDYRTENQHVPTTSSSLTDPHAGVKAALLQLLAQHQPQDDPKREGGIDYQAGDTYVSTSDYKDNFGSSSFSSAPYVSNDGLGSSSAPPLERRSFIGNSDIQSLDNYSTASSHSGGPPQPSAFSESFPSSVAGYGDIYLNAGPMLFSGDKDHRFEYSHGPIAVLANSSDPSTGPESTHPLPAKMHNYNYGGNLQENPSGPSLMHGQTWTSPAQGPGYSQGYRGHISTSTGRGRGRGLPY

[6] = target: Protein-tyrosine kinase 6 (Homo sapiens) (UniProt Q13882); test: Inhibition of human recombinant BRK at 500 nM in presence of ATP by radiometric assay relative to control
Chain of Protein-tyrosine kinase 6 (Homo sapiens) (Q13882 whole entry, looked up): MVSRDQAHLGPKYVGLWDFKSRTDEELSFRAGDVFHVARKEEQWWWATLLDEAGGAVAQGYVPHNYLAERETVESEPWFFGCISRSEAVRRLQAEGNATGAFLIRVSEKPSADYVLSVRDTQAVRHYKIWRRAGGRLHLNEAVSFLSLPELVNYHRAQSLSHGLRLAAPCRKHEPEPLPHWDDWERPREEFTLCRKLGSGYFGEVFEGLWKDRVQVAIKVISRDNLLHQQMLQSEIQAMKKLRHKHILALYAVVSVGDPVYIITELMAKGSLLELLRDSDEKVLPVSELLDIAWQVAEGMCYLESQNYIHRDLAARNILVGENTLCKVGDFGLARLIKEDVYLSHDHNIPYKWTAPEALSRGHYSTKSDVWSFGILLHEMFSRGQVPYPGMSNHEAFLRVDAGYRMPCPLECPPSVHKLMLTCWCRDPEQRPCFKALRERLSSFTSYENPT
How it was run: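 Part of a radiometric in vitro activity panel of 327 recombinant human kinases. Each kinase was tested in duplicate at one inhibitor concentration. Activity remaining was expressed as a percentage of the vehicle control, and percent inhibition was taken as 100 minus that value.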

[7] = target: MAP kinase-activated protein kinase 3 (Homo sapiens) (UniProt Q16644); test: Inhibition of human recombinant MAPKAPK3 at 15 nM in presence of ATP by radiometric assay relative to control
Chain of MAP kinase-activated protein kinase 3 (Homo sapiens) (Q16644 whole entry, looked up): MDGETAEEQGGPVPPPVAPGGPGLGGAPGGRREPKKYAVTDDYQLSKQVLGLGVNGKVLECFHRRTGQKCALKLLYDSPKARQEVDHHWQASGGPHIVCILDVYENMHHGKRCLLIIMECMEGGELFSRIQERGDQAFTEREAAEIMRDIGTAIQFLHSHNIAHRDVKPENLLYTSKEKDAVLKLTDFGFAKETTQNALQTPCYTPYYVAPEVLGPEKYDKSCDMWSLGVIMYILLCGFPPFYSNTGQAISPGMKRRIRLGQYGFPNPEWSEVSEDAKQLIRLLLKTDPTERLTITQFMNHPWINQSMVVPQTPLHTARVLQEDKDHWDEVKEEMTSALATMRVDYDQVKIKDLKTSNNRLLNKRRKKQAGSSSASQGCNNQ

[8] = target: Serine/threonine-protein kinase PAK 1 (Homo sapiens) (UniProt Q13153); test: Inhibition of human recombinant PAK1 at 15 nM related to control ULK1
Chain of Serine/threonine-protein kinase PAK 1 (Homo sapiens) (Q13153 whole entry, looked up): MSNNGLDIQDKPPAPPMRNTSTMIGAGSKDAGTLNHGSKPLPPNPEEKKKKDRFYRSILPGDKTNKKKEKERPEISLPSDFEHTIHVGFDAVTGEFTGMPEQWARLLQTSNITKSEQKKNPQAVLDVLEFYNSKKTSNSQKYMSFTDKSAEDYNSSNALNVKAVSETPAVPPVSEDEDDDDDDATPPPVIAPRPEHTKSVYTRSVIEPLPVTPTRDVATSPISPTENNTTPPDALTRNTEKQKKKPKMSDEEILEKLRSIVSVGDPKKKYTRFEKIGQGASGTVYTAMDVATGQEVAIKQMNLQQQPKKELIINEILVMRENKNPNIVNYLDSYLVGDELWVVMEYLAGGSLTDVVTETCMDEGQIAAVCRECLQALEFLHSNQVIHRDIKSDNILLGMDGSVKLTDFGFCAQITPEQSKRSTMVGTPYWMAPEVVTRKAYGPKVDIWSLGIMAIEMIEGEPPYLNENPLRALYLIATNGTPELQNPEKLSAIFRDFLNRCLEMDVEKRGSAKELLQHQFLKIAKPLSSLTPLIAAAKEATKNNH

[9] = target: T2, cGMP-dependent protein kinase 1 (Homo sapiens) (UniProt Q13976); test: Inhibition of human recombinant PKG1 at 15 nM in presence of ATP by radiometric assay relative to control
T2 sequence (whole entry): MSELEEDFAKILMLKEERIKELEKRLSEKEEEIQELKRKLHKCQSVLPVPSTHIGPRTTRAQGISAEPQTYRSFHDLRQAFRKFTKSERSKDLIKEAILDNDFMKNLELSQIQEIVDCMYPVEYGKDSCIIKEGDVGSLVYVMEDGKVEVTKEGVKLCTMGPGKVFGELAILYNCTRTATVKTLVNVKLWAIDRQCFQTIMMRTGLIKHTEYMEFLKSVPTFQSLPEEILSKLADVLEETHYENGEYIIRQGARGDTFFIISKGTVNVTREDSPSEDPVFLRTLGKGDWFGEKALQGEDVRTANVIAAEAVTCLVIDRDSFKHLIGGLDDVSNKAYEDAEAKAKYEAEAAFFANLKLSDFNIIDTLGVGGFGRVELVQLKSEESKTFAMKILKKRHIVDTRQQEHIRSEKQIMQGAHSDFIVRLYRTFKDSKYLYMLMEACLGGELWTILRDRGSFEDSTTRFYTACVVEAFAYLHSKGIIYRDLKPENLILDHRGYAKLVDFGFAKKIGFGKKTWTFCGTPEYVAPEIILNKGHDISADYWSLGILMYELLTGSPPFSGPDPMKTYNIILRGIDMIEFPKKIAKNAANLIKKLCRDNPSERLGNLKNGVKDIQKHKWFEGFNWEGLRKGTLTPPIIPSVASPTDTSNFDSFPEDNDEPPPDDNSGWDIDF

[10] = target: Fibroblast growth factor receptor 2 (Homo sapiens) (UniProt P21802); test: Inhibition of human recombinant FGFR2 at 15 nM in presence of ATP by radiometric assay relative to control
[11] = target: MAP/microtubule affinity-regulating kinase 3 (Homo sapiens) (UniProt P27448); test: Inhibition of human recombinant MARK3 at 15 nM related to control ULK1
Chain of MAP/microtubule affinity-regulating kinase 3 (Homo sapiens) (P27448 whole entry, looked up): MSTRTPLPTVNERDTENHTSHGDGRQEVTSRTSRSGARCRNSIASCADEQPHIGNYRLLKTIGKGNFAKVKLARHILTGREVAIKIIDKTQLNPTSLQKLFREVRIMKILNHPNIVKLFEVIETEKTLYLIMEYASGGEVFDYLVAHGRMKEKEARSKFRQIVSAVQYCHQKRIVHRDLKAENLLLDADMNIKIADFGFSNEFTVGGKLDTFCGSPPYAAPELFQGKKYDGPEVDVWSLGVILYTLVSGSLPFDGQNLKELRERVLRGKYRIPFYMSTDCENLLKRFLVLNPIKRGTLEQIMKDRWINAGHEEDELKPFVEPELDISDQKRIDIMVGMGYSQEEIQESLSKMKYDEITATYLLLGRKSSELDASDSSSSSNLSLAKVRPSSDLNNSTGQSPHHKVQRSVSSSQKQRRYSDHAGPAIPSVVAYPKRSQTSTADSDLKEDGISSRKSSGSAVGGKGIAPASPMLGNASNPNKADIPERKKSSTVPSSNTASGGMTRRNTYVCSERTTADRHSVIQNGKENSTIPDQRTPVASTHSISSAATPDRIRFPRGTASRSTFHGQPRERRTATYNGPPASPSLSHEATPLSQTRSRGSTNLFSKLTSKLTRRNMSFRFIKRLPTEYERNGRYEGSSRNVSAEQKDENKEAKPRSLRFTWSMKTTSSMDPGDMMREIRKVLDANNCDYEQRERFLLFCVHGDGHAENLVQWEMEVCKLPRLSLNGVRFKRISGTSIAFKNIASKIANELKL

[12] = target: Serine-protein kinase ATM (Homo sapiens) (UniProt Q13315); test: Inhibition of human recombinant ATM at 15 nM related to control ULK1
How it was run: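 Panel of 327 recombinant human kinases, each assayed in vitro by radiometric activity assay in duplicate at a single inhibitor concentration per compound, chosen with reference to its ULK1 inhibition. Activity remaining was expressed as percent of vehicle control, and percent inhibition was calculated as 100 minus percent activity remaining.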

`O=C(N[C@@H](C1CC1)C(F)(F)F)c1cc(-c2cnn3cc(-c4ccc(F)cc4)cnc23)cs1` gave an inhibition [1] of 7%.

Molecule `CNC(=O)c1ccccc1Oc1nc(Nc2cc(OC)c(OC)c(OC)c2)ncc1Br` has an inhibition [2] of 3%, a fold change (FC) [3] of 0 and an inhibition [4] of 5%. The inhibition [5] was 0% and the inhibition [6] was 2%.

With `CC(C)[C@H](NC(=O)c1cc(-c2cnn3cc(-c4ccc(OCCN5CCCCC5)cc4)cnc23)cs1)C(F)(F)F` the inhibition [7] was 0%, the fold change (FC) [8] was 0 and the inhibition [9] was 0%. The inhibition [10] was 0%, the fold change (FC) [11] was 0.72 and the fold change (FC) [12] was 0.07.
